Results: ChEMBL document CHEMBL3227951, “Alkylating nucleosides 1. Synthesis and cytostatic activity of N-glycosyl(halomethyl)-1,2,3-triazoles. A new type of alkylating agent” (J Med Chem, 1979)
Values after ≈ are worked out from the molar mass of the structure shown. Active and inactive are the calls of the source. The calls are words filed in the database; no cut-off is given here.

Key:
HeLa = assay: In vitro cytostatic activity against human HeLa cells assessed as cell growth after 72 hrs by colorimetric method; type: functional; conditions: read-out: ED50 (the source's name)
How it was run: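 HeLa cells at 10⁵ cells/mL in Eagle's minimal medium with 10% fetal calf serum, Leighton tubes, 37 °C. Compound added 2-3 h after attachment, suspended in sterile saline with 0.05% Tween 80 (10% of final volume). Incubated 72 h at 37 °C. Growth measured as cell protein by the Oyama-Eagle colorimetric method. 6-Mercaptopurine was the positive control. ED50 in μg/mL.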

Mus musculus [1] = assay: In vivo cytostatic activity against mouse Ehrlich carcinoma ascites allografted in ip dosed ICR swiss mouse assessed as median survival time administered qd for 9 days beginning 24 hrs after tumor implantation; type: functional, organism-based
How it was run: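 Female ICR Swiss mice (19-22 g) carrying Ehrlich ascites carcinoma, following NCI protocols 1100/1200. Compound suspended in 0.9% NaCl with 0.5% Tween 80 and given ip at 0.4 mL, once daily for 9 days starting 24 h after implantation. Groups of 6 treated and 30 control mice. 5-Fluorouracil at 20 mg/kg was the positive control. T/C = median survival of treated over control, ×100.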

Mus musculus [2] = assay: Toxicity in ICR swiss mouse allografted with mouse Ehrlich carcinoma ascites assessed as change in body weight at 100 mg/kg, ip administered qd for 9 days beginning 24 hrs after tumor implantation; type: organism-based; parameters: dose 100 mg/kg, route intraperitoneal; conditions: in vivo
How it was run: (§1)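 Female ICR Swiss mice (19-22 g) carrying Ehrlich ascites carcinoma. Compound suspended in 0.9% NaCl with 0.5% Tween 80 and given ip at 0.4 mL, once daily for 9 days starting 24 h after implantation. Groups of 6 treated and 30 control mice. Read-out is the weight difference in grams between treated and control animals.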

[3] = In vivo cytostatic activity against mouse Ehrlich carcinoma ascites allografted in ICR swiss mouse assessed as median survival time at 100 mg/kg, ip administered qd for 9 days beginning 24 hrs after tumor implantation relative to control; type: functional; conditions: route intraperitoneal
How it was run: (§2)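 Female ICR Swiss mice (19-22 g) bearing Ehrlich ascites carcinoma, per NCI protocols 1100/1200; compound suspended in 0.9% NaCl with 0.5% Tween 80, given ip at 0.4 mL once daily for 9 days from 24 h post-implant. Groups of 6 treated vs 30 controls; 5-fluorouracil 20 mg/kg/injection as positive control. T/C = treated/control median survival time as percentage.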

P388 = assay: In vivo cytostatic activity against mouse P388 cells allografted in mouse assessed as increase in host life span at 50 mg/kg; type: functional
Mus musculus [4] = assay: Toxicity in ICR swiss mouse allografted with mouse Ehrlich carcinoma ascites assessed as change in body weight at 75 mg/kg, ip administered qd for 9 days beginning 24 hrs after tumor implantation; type: organism-based; parameters: dose 75 mg/kg, route intraperitoneal; conditions: in vivo; how it was run: as §1
[5] = In vivo cytostatic activity against mouse Ehrlich carcinoma ascites allografted in ICR swiss mouse assessed as median survival time at 75 mg/kg, ip administered qd for 9 days beginning 24 hrs after tumor implantation relative to control; type: functional; conditions: route intraperitoneal; how it was run: as §2

EC50 (HeLa) [µg/mL]	SMILES	Activity (Mus musculus [1])	further results
18 (≈ 86.7 µM)	ClCc1cn(Cc2ccccc2)nn1		
2 (≈ 6.69 µM)	ICc1cn(Cc2ccccc2)nn1	inactive	
2 (≈ 7.93 µM)	BrCc1cn(Cc2ccccc2)nn1	inactive	
20 (≈ 40.7 µM)	CC(=O)N[C@@H]1[C@@H](OC(C)=O)[C@H](OC(C)=O)[C@@H](COC(C)=O)O[C@H]1n1cc(CBr)nn1		
20 (≈ 44.8 µM)	CC(=O)N[C@@H]1[C@@H](OC(C)=O)[C@H](OC(C)=O)[C@@H](COC(C)=O)O[C@H]1n1cc(CCl)nn1		
> 100	FCc1cn(Cc2ccccc2)nn1		
37 (≈ 82.6 µM)	CC(=O)OC[C@H]1O[C@@H](n2cc(CCl)nn2)[C@H](OC(C)=O)[C@@H](OC(C)=O)[C@@H]1OC(C)=O		

Continued, molecule first:

SMILES	EC50 (HeLa) [µg/mL]	Activity (Mus musculus [1])	further results
CC(=O)N[C@@H]1[C@@H](OC(C)=O)[C@H](OC(C)=O)[C@@H](COC(C)=O)O[C@H]1n1nnc(CO)c1CO	> 100		
CC(=O)OC[C@H]1O[C@@H](n2nnc(CCl)c2CCl)[C@H](OC(C)=O)[C@@H](OC(C)=O)[C@@H]1OC(C)=O	6 (≈ 12.1 µM)		
CC(=O)OC[C@H]1O[C@@H](n2nncc2CCl)[C@H](OC(C)=O)[C@@H](OC(C)=O)[C@@H]1OC(C)=O	25 (≈ 55.8 µM)		
CC(=O)OC[C@H]1O[C@@H](n2nncc2CBr)[C@H](OC(C)=O)[C@@H](OC(C)=O)[C@@H]1OC(C)=O	4 (≈ 8.13 µM)	inactive	
CC(=O)OC[C@H]1O[C@@H](n2cc(CI)nn2)[C@H](OC(C)=O)[C@@H](OC(C)=O)[C@@H]1OC(C)=O	2 (≈ 3.71 µM)	Active	Activity (Mus musculus [2]): -1.1 g; T/C [3]: 195%
CC(=O)N[C@@H]1[C@@H](OC(C)=O)[C@H](OC(C)=O)[C@@H](COC(C)=O)O[C@H]1n1nncc1CCl	25 (≈ 55.9 µM)		
CC(=O)OC[C@H]1O[C@@H](n2nnc(CO)c2CO)[C@H](OC(C)=O)[C@@H](OC(C)=O)[C@@H]1OC(C)=O	> 100		
CC(=O)N[C@@H]1[C@@H](OC(C)=O)[C@H](OC(C)=O)[C@@H](COC(C)=O)O[C@H]1n1cc(CO)nn1	> 100		
CC(=O)OC[C@H]1O[C@@H](n2cc(CBr)nn2)[C@H](OC(C)=O)[C@@H](OC(C)=O)[C@@H]1OC(C)=O	3.5 (≈ 7.11 µM)	Active	T/C (P388): 163%; Activity (Mus musculus [4]): -0.5 g; T/C [5]: 145%
CC(=O)OC[C@H]1O[C@@H](n2nnc(CBr)c2CBr)[C@H](OC(C)=O)[C@@H](OC(C)=O)[C@@H]1OC(C)=O	3 (≈ 5.13 µM)	inactive	
Sc1ncnc2nc[nH]c12 [MERCAPTOPURINE ANHYDROUS]	0.1 (≈ 0.657 µM)		
CC(=O)N[C@@H]1[C@@H](OC(C)=O)[C@H](OC(C)=O)[C@@H](COC(C)=O)O[C@H]1n1nncc1CO	> 100		
